Measurements collected from several papers.
Each line is one published result; the experiments were not run side by side.
ACSL4: Long-chain-fatty-acid--CoA ligase 4 (ACSL4, Homo sapiens, UniProt O60488)
CDK7: Cyclin-dependent kinase 7 (CDK7, Homo sapiens, UniProt P50613)
PTGER4: Prostaglandin E2 receptor EP4 subtype (PTGER4, Homo sapiens, UniProt P35408)

| Compound | target | assay | conditions | measurement | value |
| --- | --- | --- | --- | --- | --- |
| O=C1NC(=O)C(Cc2ccc(N3CCN(c4ccccn4)CC3)cc2)S1 (stereo not shown) | ACSL4 | enzyme activity, inhibitor | 10 µM | inhibition | 42% |
| C1=C/COCc2cc(ccc2OCCN2CCCC2)Nc2nccc(n2)-c2cccc(c2)COC/1 | Serine/threonine-protein kinase MAK (MAK, Homo sapiens, UniProt P20794) | binding | 0.1 µM | remaining binding | 100% |
| C[C@]1(O)CCCN(c2nc(Nc3ccc(S(=O)(=O)N[C@H]4CC[C@H](CN5CCN(c6ccc(C7CCC(=O)NC7=O)cc6F)CC5)CC4)cc3F)ncc2C(F)(F)F)C1 (stereo partly shown) | CDK7 | binding, competition with immobilised ligand | 1 µM | remaining binding | 85% |
| CCN1/C(=C/C(C)=O)Sc2ccc(F)cc21 | PTGER4 | ligand displacement, radioligand | 10 µM | inhibition | 4.39% |
| CNS(=O)(=O)c1ccc(Nc2ncc(C(F)(F)F)c(N3CCC[C@](C)(O)C3)n2)c(C)c1 | Mitogen-activated protein kinase 7 (MAPK7, Homo sapiens, UniProt Q13164) | binding, competition with immobilised ligand | 1 µM | remaining binding | 14% |
| C#Cc1cc(-c2cc(Nc3nc(N[C@@H](C)c4ccc(F)cn4)ncc3Cl)n[nH]2)ccc1C=O | Serine/threonine-protein kinase 33 (STK33, Homo sapiens, UniProt Q9BYT3) | enzyme activity, inhibitor | 0.2 µM | inhibition | 7.93% |
| CCCCC(=O)Nc1ccc(-c2ccc3ncn(CCC)c(=O)c3c2)cn1 | Dual specificity protein kinase TTK (TTK, Homo sapiens, UniProt P33981) | binding, competition with immobilised ligand | 0.5 µM | remaining binding | 64% |
| Cc1cc(S(=O)(=O)N[C@H]2CC[C@H](CN3CCN(c4ccc(C5CCC(=O)NC5=O)cc4F)CC3)CC2)ccc1Nc1ncc(C(F)(F)F)c(N2CCC[C@](C)(O)C2)n1 (stereo partly shown) | CDK7 | binding, competition with immobilised ligand | 1 µM | remaining binding | 55% |
| CC1(COc2ccc(CC3SC(=O)NC3=O)cc2)CCCCC1 (stereo not shown) | ACSL4 | enzyme activity, inhibitor | 10 µM | inhibition | 20% |
| NC/C(=C\F)COc1cccc(Cn2c(=S)[nH]c(=O)c3[nH]cnc32)c1 | PTGER4 | ligand displacement, radioligand | 10 µM | inhibition | < 50% |
| CN1CCc2c(c3ccccc3n2Cc2ccc(C(=O)NO)cc2)C1 | Protein deacetylase HDAC6 (HDAC6, Homo sapiens, UniProt Q9UBN7) | enzyme activity, inhibitor, fluorescence | 0.5 µM | inhibition | 94.8% |
| COc1ccc2oc(-c3ccc4nc(N)oc4c3)c/c(=N\c3ccccc3NC(=O)CCN)c2c1 | Death-associated protein kinase 1 (DAPK1, Homo sapiens, UniProt P53355) | binding | 1 µM | remaining binding | 104% |
| O=C(/C=C/c1ccc(O)c(O)c1)O[C@H](Cc1ccc(O)c(O)c1)C(=O)O | Peroxiredoxin-1 (PRDX1, Homo sapiens, UniProt Q06830) | thermal stability, DSF | 800 µM | ΔTm | 9.31 °C |
